Measurements: ChEMBL document CHEMBL4257453, “Identification of karanjin isolated from the Indian beech tree as a potent CYP1 enzyme inhibitor with cellular efficacy via screening of a natural product repository” (Medchemcomm, 2018)

Assays:
CYP1A1 [1] = target: T1, CYP1A1 (Homo sapiens, UniProt P04798); assay: Inhibition of recombinant human CYP1A1 expressed in baker's yeast-derived microsomes (Sacchrosomes) at 10 uM using 7-ethoxyresorufin substrate by EROD assay relative to control; conditions: probe 7-ethoxyresorufin
T1 sequence (P04798 whole entry): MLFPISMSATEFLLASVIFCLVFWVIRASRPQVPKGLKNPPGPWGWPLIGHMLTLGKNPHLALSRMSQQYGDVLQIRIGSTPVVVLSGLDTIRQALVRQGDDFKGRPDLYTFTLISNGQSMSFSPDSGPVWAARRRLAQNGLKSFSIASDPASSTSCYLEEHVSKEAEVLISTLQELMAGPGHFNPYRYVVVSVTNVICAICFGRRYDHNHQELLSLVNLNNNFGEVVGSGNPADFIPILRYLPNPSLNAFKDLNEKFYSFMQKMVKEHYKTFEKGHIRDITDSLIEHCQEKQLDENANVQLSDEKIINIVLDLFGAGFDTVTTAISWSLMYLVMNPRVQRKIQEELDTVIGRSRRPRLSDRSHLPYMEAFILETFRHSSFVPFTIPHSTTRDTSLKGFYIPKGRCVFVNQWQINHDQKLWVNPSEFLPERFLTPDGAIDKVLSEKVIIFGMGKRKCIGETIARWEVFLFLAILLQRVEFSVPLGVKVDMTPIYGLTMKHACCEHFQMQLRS
Procedure, shortened: (§1)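 Yeast microsomes carrying recombinant CYP (Sacchrosomes). Substrates per isoform are 7-ethoxyresorufin, 3-cyano-7-ethoxycoumarin, EOMCC or dibenzylfluorescein, read as endpoint fluorescence. Background from compound-only wells without enzyme is subtracted. Independent triplicate runs; α-naphthoflavone positive control.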

CYP1A2 = target: T2, CYP1A2 (Homo sapiens, UniProt P05177); assay: Inhibition of recombinant human CYP1A2 expressed in baker's yeast-derived microsomes (Sacchrosomes) at 10 uM using 3-cyano-7-ethoxycoumarin substrate by EROD assay relative to control; format: ADME; conditions: probe 3-cyano-7-ethoxycoumarin; procedure, shortened: as §1
T2 sequence (P05177 whole entry): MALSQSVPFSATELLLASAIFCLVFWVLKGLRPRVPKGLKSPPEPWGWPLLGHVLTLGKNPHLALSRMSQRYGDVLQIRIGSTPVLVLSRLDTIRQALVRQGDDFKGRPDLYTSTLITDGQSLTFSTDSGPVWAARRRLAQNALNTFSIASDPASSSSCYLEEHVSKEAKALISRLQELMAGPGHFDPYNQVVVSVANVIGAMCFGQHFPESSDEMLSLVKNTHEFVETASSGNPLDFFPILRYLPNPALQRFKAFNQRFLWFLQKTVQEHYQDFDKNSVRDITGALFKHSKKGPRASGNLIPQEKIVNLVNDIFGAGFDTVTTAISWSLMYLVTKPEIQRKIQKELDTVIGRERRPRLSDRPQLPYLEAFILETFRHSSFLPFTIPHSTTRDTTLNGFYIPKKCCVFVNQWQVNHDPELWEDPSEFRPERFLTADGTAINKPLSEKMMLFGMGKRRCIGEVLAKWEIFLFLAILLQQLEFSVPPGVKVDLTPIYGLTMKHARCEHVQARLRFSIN

CYP1B1 = target: T3, CYP1B1 (Homo sapiens, UniProt Q16678); assay: Inhibition of recombinant human CYP1B1 expressed in baker's yeast-derived microsomes (Sacchrosomes) at 10 uM using 7-ethoxyresorufin substrate by EROD assay relative to control; format: ADME; conditions: probe 7-ethoxyresorufin
T3 sequence (Q16678 whole entry): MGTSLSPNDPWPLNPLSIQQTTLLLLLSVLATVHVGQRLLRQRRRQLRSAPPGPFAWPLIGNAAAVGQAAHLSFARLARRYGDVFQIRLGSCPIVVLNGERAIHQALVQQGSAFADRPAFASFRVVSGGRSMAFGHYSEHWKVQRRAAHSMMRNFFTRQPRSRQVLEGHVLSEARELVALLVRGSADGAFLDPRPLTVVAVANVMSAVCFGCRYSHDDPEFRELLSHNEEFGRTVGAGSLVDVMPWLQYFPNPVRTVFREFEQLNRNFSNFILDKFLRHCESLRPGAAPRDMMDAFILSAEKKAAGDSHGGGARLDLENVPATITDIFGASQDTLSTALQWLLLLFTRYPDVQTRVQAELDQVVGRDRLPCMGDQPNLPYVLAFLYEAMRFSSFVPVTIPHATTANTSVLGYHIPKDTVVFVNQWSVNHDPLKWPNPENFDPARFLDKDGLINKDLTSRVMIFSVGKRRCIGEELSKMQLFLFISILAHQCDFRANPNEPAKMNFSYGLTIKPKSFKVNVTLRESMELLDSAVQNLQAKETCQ
Procedure, shortened: (§2)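 Yeast microsomes carrying recombinant CYP (Sacchrosomes). […] Substrates per isoform are 7-ethoxyresorufin, 3-cyano-7-ethoxycoumarin, EOMCC or dibenzylfluorescein, read as endpoint fluorescence. Background from compound-only wells without enzyme is subtracted. Independent triplicate runs; α-naphthoflavone positive control.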

CYP2D6 = CYP2D6 (Homo sapiens, UniProt P10635); assay: Inhibition of recombinant human CYP2D6 expressed in baker's yeast-derived microsomes (Sacchrosomes) at 10 uM using 7-ethoxy-methyloxy-3-cyanocoumarin substrate by EROD assay relative to control; format: ADME; conditions: probe 7-ethoxy-methyloxy-3-cyanocoumarin; procedure, shortened: as §2
CYP3A4 = CYP3A4 (Homo sapiens, UniProt P08684); assay: Inhibition of recombinant human CYP3A4 expressed in baker's yeast-derived microsomes (Sacchrosomes) at 10 uM using dibenzylfluorescein substrate by EROD assay relative to control; format: ADME; conditions: probe dibenzylfluorescein; procedure, shortened: as §2
CYP2C9 = CYP2C9 (Homo sapiens, UniProt P11712); assay: Inhibition of recombinant human CYP2C9 expressed in baker's yeast-derived microsomes (Sacchrosomes) at 10 uM using 3-cyano-7-ethoxycoumarin substrate by EROD assay relative to control; format: ADME; conditions: probe 3-cyano-7-ethoxycoumarin; procedure, shortened: as §2
CYP2C19 = CYP2C19 (Homo sapiens, UniProt P33261); assay: Inhibition of recombinant human CYP2C19 expressed in baker's yeast-derived microsomes (Sacchrosomes) at 10 uM using 3-cyano-7-ethoxycoumarin substrate by EROD assay relative to control; format: ADME; conditions: probe 3-cyano-7-ethoxycoumarin; procedure, shortened: as §2
CYP1A1 [2] = target: T1, CYP1A1; assay: Inhibition of human recombinant CYP1A1 expressed in HEK293 cells at 10 uM using 7-ethoxyresorufin substrate preincubated for 30 mins followed by substrate addition and measured after 60 mins by fluorescence assay relative to control; format: cell-based; conditions: HEK293 cells expressing human recombinant CYP1A1, probe 7-ethoxyresorufin
Procedure, shortened: (§3)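 HEK293 cells adapted to suspension and transiently transfected with pcDNA3.1 plasmids carrying the individual CYP; 100×10^3 cells per well in triplicate. […] Fluorogenic substrate is then added at 5 μM and fluorescence read for 60 min.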

Cytochrome P450 1A1 = target: T4, Cytochrome P450 1A1 (Homo sapiens, UniProt P04798); assay: Inhibition of human recombinant CYP1A1 expressed in HEK293 cells using 7-ethoxyresorufin substrate preincubated for 30 mins followed by substrate addition and measured after 60 mins by fluorescence assay relative to control; format: cell-based; procedure, shortened: as §3
T4 sequence (P04798 whole entry): T1 sequence (P04798 whole entry)

Cytochrome P450 1A2 = target: T5, Cytochrome P450 1A2 (Homo sapiens, UniProt P05177); assay: Inhibition of human recombinant CYP1A2 expressed in HEK293 cells using 3-cyano-7-ethoxycoumarin substrate preincubated for 30 mins followed by substrate addition and measured after 60 mins by fluorescence assay relative to control; format: ADME, cell-based; procedure, shortened: as §3
T5 sequence (P05177 whole entry): T2 sequence (P05177 whole entry)

Cytochrome P450 1B1 = target: T6, Cytochrome P450 1B1 (Homo sapiens, UniProt Q16678); assay: Inhibition of human recombinant CYP1B1 expressed in HEK293 cells using 7-ethoxyresorufin substrate substrate preincubated for 30 mins followed by substrate addition and measured after 60 mins by fluorescence assay relative to control; format: ADME, cell-based; procedure, shortened: as §3
T6 sequence (Q16678 whole entry): T3 sequence (Q16678 whole entry)

Cytochrome P450 2D6 = Cytochrome P450 2D6 (Homo sapiens, UniProt P10635); assay: Inhibition of human recombinant CYP2D6 expressed in HEK293 cells using 7-ethoxy-methyloxy-3-cyanocoumarin substrate substrate preincubated for 30 mins followed by substrate addition and measured after 60 mins by fluorescence assay relative to control; format: ADME, cell-based; procedure, shortened: as §3
Cytochrome P450 2C9 = Cytochrome P450 2C9 (Homo sapiens, UniProt P11712); assay: Inhibition of human recombinant CYP2C9 expressed in HEK293 cells using 3-cyano-7-ethoxycoumarin substrate substrate preincubated for 30 mins followed by substrate addition and measured after 60 mins by fluorescence assay relative to control; format: ADME, cell-based; procedure, shortened: as §3
Cytochrome P450 2C19 = Cytochrome P450 2C19 (Homo sapiens, UniProt P33261); assay: Inhibition of human recombinant CYP2C19 expressed in HEK293 cells using 3-cyano-7-ethoxycoumarin substrate substrate preincubated for 30 mins followed by substrate addition and measured after 60 mins by fluorescence assay relative to control; format: ADME, cell-based; procedure, shortened: as §3
Cytochrome P450 3A4 = Cytochrome P450 3A4 (Homo sapiens, UniProt P08684); assay: Inhibition of human recombinant CYP3A4 expressed in HEK293 cells using dibenzylfluorescein substrate substrate preincubated for 30 mins followed by substrate addition and measured after 60 mins by fluorescence assay relative to control; format: ADME, cell-based
Procedure, shortened: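 HEK293 cells adapted to suspension and transiently transfected with pcDNA3.1 plasmids carrying the individual CYP; 100×10^3 cells per well in triplicate. Fluorogenic substrate is then added at 5 μM and fluorescence read for 60 min.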

Chain of CYP2C9 (P11712 whole entry): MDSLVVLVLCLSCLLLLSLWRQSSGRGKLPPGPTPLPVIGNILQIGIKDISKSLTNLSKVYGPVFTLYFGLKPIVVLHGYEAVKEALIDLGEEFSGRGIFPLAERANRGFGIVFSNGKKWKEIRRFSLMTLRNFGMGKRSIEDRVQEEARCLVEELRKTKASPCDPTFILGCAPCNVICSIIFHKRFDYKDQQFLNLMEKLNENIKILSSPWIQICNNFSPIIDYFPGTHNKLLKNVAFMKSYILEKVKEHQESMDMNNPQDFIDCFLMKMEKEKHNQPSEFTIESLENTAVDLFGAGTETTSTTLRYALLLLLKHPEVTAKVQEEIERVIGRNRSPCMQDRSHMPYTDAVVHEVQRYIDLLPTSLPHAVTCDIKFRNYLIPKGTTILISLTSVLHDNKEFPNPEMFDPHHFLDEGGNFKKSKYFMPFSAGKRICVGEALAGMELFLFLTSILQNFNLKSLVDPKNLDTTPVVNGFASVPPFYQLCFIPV
Chain of Cytochrome P450 2C9 (P11712 whole entry): as above
Chain of Cytochrome P450 2D6 (P10635 whole entry): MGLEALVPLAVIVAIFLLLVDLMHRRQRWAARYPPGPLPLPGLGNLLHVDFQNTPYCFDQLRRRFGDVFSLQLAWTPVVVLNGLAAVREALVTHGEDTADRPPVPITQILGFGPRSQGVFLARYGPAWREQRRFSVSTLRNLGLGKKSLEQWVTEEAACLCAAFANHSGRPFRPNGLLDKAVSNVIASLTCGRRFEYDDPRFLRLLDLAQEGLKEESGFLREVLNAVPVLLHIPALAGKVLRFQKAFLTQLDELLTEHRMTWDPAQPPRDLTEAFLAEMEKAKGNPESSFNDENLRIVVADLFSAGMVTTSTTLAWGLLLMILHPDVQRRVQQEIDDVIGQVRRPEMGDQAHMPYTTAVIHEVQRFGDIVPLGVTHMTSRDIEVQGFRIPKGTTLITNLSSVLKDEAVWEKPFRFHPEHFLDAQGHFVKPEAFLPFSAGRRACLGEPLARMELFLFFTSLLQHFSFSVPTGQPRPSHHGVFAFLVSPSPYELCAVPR
Chain of CYP2D6 (P10635 whole entry): as above
Chain of CYP2C19 (P33261 whole entry): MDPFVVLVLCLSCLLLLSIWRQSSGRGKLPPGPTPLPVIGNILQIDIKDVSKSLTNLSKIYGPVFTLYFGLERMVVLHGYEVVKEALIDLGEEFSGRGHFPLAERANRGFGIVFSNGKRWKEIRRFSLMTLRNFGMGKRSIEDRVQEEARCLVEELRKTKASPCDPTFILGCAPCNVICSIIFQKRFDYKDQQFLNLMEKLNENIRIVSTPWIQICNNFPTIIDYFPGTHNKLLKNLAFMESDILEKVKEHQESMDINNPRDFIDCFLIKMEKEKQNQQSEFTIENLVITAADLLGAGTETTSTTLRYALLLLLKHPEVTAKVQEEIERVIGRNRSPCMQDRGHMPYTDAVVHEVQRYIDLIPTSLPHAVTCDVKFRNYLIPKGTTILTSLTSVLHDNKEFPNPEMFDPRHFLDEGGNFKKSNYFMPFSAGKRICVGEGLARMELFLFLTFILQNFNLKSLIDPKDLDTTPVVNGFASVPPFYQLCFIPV
Chain of Cytochrome P450 2C19 (P33261 whole entry): as above
Chain of CYP3A4 (P08684 whole entry): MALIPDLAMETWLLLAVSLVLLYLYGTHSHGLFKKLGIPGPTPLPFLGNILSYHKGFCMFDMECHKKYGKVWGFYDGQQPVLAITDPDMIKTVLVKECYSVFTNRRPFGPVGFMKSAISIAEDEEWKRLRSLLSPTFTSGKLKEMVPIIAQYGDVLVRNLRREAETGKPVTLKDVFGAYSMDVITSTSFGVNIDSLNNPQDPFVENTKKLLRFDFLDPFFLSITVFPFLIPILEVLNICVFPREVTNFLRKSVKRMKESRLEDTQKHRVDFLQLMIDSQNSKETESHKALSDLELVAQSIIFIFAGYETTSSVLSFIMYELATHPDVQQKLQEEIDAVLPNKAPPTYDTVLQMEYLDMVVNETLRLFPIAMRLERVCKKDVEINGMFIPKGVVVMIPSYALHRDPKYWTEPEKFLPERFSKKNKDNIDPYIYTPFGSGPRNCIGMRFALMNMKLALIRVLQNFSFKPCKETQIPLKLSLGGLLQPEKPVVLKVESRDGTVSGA
Chain of Cytochrome P450 3A4 (P08684 whole entry): as above

| SMILES | inhibition at 10 µM (CYP1A1 [1]) | inhibition at 10 µM (CYP1A2) | inhibition at 10 µM (CYP1B1) | inhibition at 10 µM (CYP2D6) | inhibition at 10 µM (CYP3A4) | inhibition at 10 µM (CYP2C9) | inhibition at 10 µM (CYP2C19) | inhibition at 1 h, 10 µM (CYP1A1 [2]) | IC50 (Cytochrome P450 1A1) | Ki (Cytochrome P450 1A1) | IC50 (Cytochrome P450 1A2) | Ki (Cytochrome P450 1A2) | IC50 (Cytochrome P450 1B1) | IC50 (Cytochrome P450 2D6) | IC50 (Cytochrome P450 2C9) | IC50 (Cytochrome P450 2C19) | IC50 (Cytochrome P450 3A4) |
| --- | --- | --- | --- | --- | --- | --- | --- | --- | --- | --- | --- | --- | --- | --- | --- | --- | --- |
| O=C1C=CC(=O)c2c(O)ccc(O)c21 [NAPHTHAZALIN] | 79 to 99% | 82% | 8% | 5% | 15% | 5% | 4% | 78% | 3820 nM | 3660 nM | 2160 nM | 2220 nM | > 10000 nM | > 10 µM | > 10 µM | > 10 µM | > 10 µM |
| COc1c(C(=O)CC(=O)c2ccccc2)ccc2occc12 | 85 to 87% | 8% | 12% | 14% | 9% | 0% | 3% | 85% | 2230 nM | 1960 nM | 3160 nM | 3860 nM | 6040 nM | > 10 µM | > 10 µM | > 10 µM | > 10 µM |
| COc1c2ccoc2c(OCC=C(C)C)c2oc(=O)ccc12 [PHELLOPTERIN] | 87 to 97% | 96% | 98% | 20% | 12% | 3% | 5% | 90% | 580 nM | 620 nM | 420 nM | 380 nM | 220 nM | > 10 µM | > 10 µM | > 10 µM | > 10 µM |
| Nc1nccc(-c2c[nH]c3ccc(Br)cc23)n1 [MERIDIANIN C] | 50 to 52% | 55% | 7% | 5% | 10% | 3% | 2% | 41% | 9230 nM | 9480 nM | 8720 nM | 8780 nM | 213 nM | > 10 µM | > 10 µM | > 10 µM | > 10 µM |
| COc1ccc(-c2cc(=O)c3c(O)c(OC)c(OC)cc3o2)cc1OC | 80% | 90% | 70% | 13% | 9% | 7% | 5% | 96% | 1380 nM | 1420 nM | 900 nM | 780 nM | 2500 nM | > 10 µM | > 10 µM | > 10 µM | > 10 µM |
